How the values were obtained:
D(2) dopamine receptor [1] = molecular target: T1, D(2) dopamine receptor (Bos taurus, UniProt P20288); experiment: Ability to displace [3H]spiperone binding from anterior pituitary Dopamine receptor D2 in the absence of GTP; NA means inactive
Method in brief: (§1)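 Bovine anterior pituitary membranes; displacement of [3H]spiperone (ca. 500 pM) with no GTP added. Specific binding defined with 3.3 μM (+)-butaclamol; buffer with 0.1% ascorbic acid in place of dithiothreitol. Triplicate points; IC50 corrected for [3H]spiperone concentration, plus pseudo Hill coefficient. Mean ± SEM (n ≥ 3) or mean ± range (n = 2).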

D(2) dopamine receptor [2] = molecular target: T1, D(2) dopamine receptor; experiment: Ability to displace [3H]spiperone binding from anterior pituitary Dopamine receptor D2 in the absence of GTP; method in brief: as §1
D(2) dopamine receptor [3] = molecular target: T1, D(2) dopamine receptor; experiment: Ability to displace [3H]spiperone binding from anterior pituitary Dopamine receptor D2 in the presence of 100 uM GTP
Method in brief: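 [3H]spiperone (ca. 500 pM) displacement in bovine anterior pituitary membranes in the presence of 100 μM GTP. Nonspecific binding set with 3.3 μM (+)-butaclamol; 0.1% ascorbic acid replaced dithiothreitol. Points in triplicate; IC50 corrected for radioligand concentration, with pseudo Hill coefficient. Mean ± SEM (n ≥ 3) or mean ± range (n = 2).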

T1 sequence (P20288 whole entry): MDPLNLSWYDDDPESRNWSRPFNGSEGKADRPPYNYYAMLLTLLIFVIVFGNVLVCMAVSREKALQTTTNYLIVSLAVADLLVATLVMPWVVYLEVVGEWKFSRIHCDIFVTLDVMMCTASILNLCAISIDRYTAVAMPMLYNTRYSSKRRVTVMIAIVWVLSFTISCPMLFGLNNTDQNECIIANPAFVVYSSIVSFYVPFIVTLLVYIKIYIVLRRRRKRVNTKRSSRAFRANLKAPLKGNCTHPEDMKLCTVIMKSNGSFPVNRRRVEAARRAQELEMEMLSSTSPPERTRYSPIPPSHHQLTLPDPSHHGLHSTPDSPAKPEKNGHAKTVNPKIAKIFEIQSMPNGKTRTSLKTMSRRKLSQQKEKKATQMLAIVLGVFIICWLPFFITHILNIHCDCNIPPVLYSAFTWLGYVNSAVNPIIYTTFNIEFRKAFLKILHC

For `O=C(CCl)NC1CCc2cc(O)c(O)cc2C1` (stereo not given), the IC50 (D(2) dopamine receptor [1]) was “Not Active”.
Compound `CCCN(CCCl)C1CCc2cc(O)c(O)cc2C1` (stereo not given) has an IC50 (D(2) dopamine receptor [2]) of 76 nM and an IC50 (D(2) dopamine receptor [3]) of 260 nM.
`CN(CCCl)C1CCc2cc(O)ccc2C1` (stereo not given) was tested, and the IC50 (D(2) dopamine receptor [2]) was 2970 nM.
In the case of `COc1cc2c(cc1OC)CC(NCCCl)CC2.Cl` (stereo not given), the IC50 (D(2) dopamine receptor [1]) is reported as “Not Active”.
With `CCCN(CCBr)C1CCc2cc(O)c(O)cc2C1` (stereo not given) the IC50 (D(2) dopamine receptor [2]) was 1970 nM and the IC50 (D(2) dopamine receptor [3]) was > 100000 nM.
With `CCCN(CCCl)C1CCc2cc(OC)c(OC)cc2C1.Cl` (stereo not given) the IC50 (D(2) dopamine receptor [1]) was “Not Active”.
`Oc1cc2c(cc1O)CC(NCCBr)CC2` (stereo not given) was tested, and the IC50 (D(2) dopamine receptor [2]) was 170 nM and the IC50 (D(2) dopamine receptor [3]) was 420 nM.
For `COc1cc2c(cc1OC)CC(NCCO)CC2.Cl` (stereo not given), the IC50 (D(2) dopamine receptor [1]) was “Not Active”.
`CN(CCCl)C1CCc2c(ccc(O)c2O)C1` (stereo not given) was tested, and the IC50 (D(2) dopamine receptor [2]) was 32200 nM and the IC50 (D(2) dopamine receptor [3]) was > 100000 nM.
In the case of `Oc1cc2c(cc1O)CC(NCCCl)CC2` (stereo not given), the IC50 (D(2) dopamine receptor [2]) is reported as 300 nM and the IC50 (D(2) dopamine receptor [3]) is reported as > 100000 nM.
Work on `CN(CCCl)C1CCc2cc(O)c(O)cc2C1` (stereo not given) yielded an IC50 (D(2) dopamine receptor [2]) of 1820 nM and an IC50 (D(2) dopamine receptor [3]) of 3720 nM.
With `Br.CCCN(CC(C)Br)C1CCc2cc(O)c(O)cc2C1` (stereo not given) the IC50 (D(2) dopamine receptor [1]) was “Not Active”.
Compound `CCCN(CCO)C1CCc2cc(O)c(O)cc2C1` (stereo not given) has an IC50 (D(2) dopamine receptor [2]) of 420 nM and an IC50 (D(2) dopamine receptor [3]) of 2420 nM.
With `CC(Br)CNC1CCc2cc(O)c(O)cc2C1` (stereo not given) the IC50 (D(2) dopamine receptor [2]) was 300 nM and the IC50 (D(2) dopamine receptor [3]) was 1010 nM.
In the case of `CCCN(CCO)C1CCc2cc(OC)c(OC)cc2C1` (stereo not given), the IC50 (D(2) dopamine receptor [1]) is reported as “Not Active”.
`COc1cc2c(cc1OC)CC(NC(=O)CCl)CC2` (stereo not given) was tested, and the IC50 (D(2) dopamine receptor [1]) was “Not Active”.
With `CCCN(C(=O)CCl)C1CCc2cc(OC)c(OC)cc2C1` (stereo not given) the IC50 (D(2) dopamine receptor [1]) was “Not Active”.

— ChEMBL document CHEMBL1123623, “Synthesis of some [N-(2-haloalkyl)amino]tetralin derivatives as potential irreversible labels for bovine anterior pituitary D2 dopamine receptors” (J Med Chem, 1987)
